Laboratory results published in paper PMC6980386 (Traffic (Copenhagen, Denmark), 2019).

Assays:
FL huCD4 L14A = FL huCD4 L14A (Homo sapiens, UniProt P01730, L14A); assay: CADA down-modulation of cellular huCD4; type: cell-based
Procedure, shortened: (§1)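 HEK293T cells, seeded overnight in DMEM with 10% serum, 1 mM sodium pyruvate and 0.075% NaHCO₃, were lipofected with full-length human CD4 (WT or mutant). Test compound in DMSO was added 6 h post-transfection as 1:5 serial dilutions (50–0.016 μM) for 48 h. Surface CD4 was stained with FITC/APC anti-CD4 (SK3) and read by flow cytometry. IC50 is 50% of the untreated signal, from four-parameter fits of ≥3 replicate experiments. FC is mutant/WT mean IC50.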

huCD4_1–32-YFP L19A = huCD4_1–32-YFP L19A (Homo sapiens, UniProt P01730, L19A); assay: CADA inhibition of huCD4_1–32-YFP secretion; type: cell-based
Procedure, shortened: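 HEK293T cells were grown in DMEM with 10% FBS and 10 mM HEPES, seeded and left to adhere overnight, then transiently transfected with plasmid by Lipofectamine. Test compound was added 6 h after transfection as a 1:5 serial dilution (50 to 0.016 μM) for 48 h. Secreted YFP in the supernatant was captured on GFP-Trap magnetic beads for 1 h, washed with PBS and measured by flow cytometry. IC50 is the concentration that halves the signal relative to the untreated control, taken from a four-parameter fit of at least three replicate experiments. FC is the mutant mean IC50 divided by the WT mean IC50.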

FL huCD4 L18A = FL huCD4 L18A (Homo sapiens, UniProt P01730, L18A); assay: CADA down-modulation of cellular huCD4; type: cell-based
Procedure, shortened: as §1

FL huCD4 K27R = FL huCD4 K27R (Homo sapiens, UniProt P01730, K27R); assay: CADA down-modulation of cellular huCD4; type: cell-based; conditions: HEK293T, 48h
Procedure, shortened: as §1

[1] = molecular target: truncated huCD4 D1D2 L18A (Homo sapiens, UniProt P01730, L18A); assay: Cell-free in vitro translation and translocation; type: biochemical; conditions: 15 μM CADA
Procedure, shortened: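 Truncated huCD4 D1D2 (lacking glycosylation sites and membrane anchor) was made by PCR and transcribed with T7. Proteinase K protection ran 30 min on ice and was quenched with PMSF. Products were separated by SDS-PAGE and imaged by phosphor imaging. The SP-cleaved band was normalised to the matching control. Data are from 2–5 independent experiments, compared with WT by Welch t test.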

[2] = + less, − more sensitive to CADA
[3] = read-out: Cellular huCD4 IC50 (μM) Mean, HEK293T, CADA 48h

C=C1CN(S(=O)(=O)c2ccc(C)cc2)CCCN(Cc2ccccc2)CCCN(S(=O)(=O)c2ccc(C)cc2)C1 [CADA, Cyclotriazadisulfonamide]
Cellular huCD4 FC (fold change of mean IC50 relative to WT) (FL huCD4 L14A; [2]): −1.2
IC50 (FL huCD4 L14A; [3]): 0.46 µM
Secreted YFP FC (fold change of mean IC50 relative to WT) (huCD4_1–32-YFP L19A; [2]): +3.6
IC50 (huCD4_1–32-YFP L19A; read-out: Secreted YFP IC50 (μM) Mean, HEK293T, CADA 48h): 4.57 µM
Cellular huCD4 FC (fold change of mean IC50 relative to WT) (FL huCD4 L18A; [2]): −5.4
IC50 (FL huCD4 L18A; [3]): 0.1 µM
sensitivity to CADA (FL huCD4 K27R): kept full sensitivity to CADA
sensitivity of translocation towards CADA compared to WT [1]: higher sensitivity towards CADA
